{"source": "paper PMC11559620", "about": "(Science Advances, 2024)", "molecules": {"B1": {"name": "CML17: calmodulin-like protein of Arabidopsis, At1g32250 (protein)", "chain": "MSHKVSKKLDEEQINELREIFRSFDRNKDGSLTQLELGSLLRALGVKPSPDQFETLIDKADTKSNGLVEFPEFVALVSPELLSPAKRTTPYTEEQLLRLFRIFDTDGNGFITAAELAHSMAKLGHALTVAELTGMIKEADSDGDGRINFQEFAKAINSAAFDDIWG", "modifications": "left off: Gal4 activation domain (vector pGADT7), end not stated, kept"}, "B2": {"name": "NHX1: vacuolar K+/H+ exchanger of Arabidopsis; C-terminal T435 to A538 in Y2H (protein, UniProt Q68KI4 435-538, looked up, fragment)", "chain": "TKPLISYLLPHQNATTSMLSDDNTPKSIHIPLLDQDSFIEPSGNHNVPRPDSIRGFLTRPTRTVHYYWRQFDDSFMRPVFGGRGFVPFVPGSPTERNPPDLSKA"}, "B3": {"name": "CML18, recombinant, purified (natural protein)", "chain": "MSCDGGKPAPAKLGDEQLAELREIFRSFDQNKDGSLTELELGSLLRSLGLKPSQDQLDTLIQKADRNNNGLVEFSEFVALVEPDLVKCPYTDDQLKAIFRMFDRDGNGYITAAELAHSMAKLGHALTAEELTGMIKEADRDGDGCIDFQEFVQAITSAAFDNAWG"}, "B4": {"name": "D506N (protein, UniProt Q68KI4 1-538, looked up, variant D506N)", "Sodium/hydrogen exchanger 1": "MLDSLVSKLPSLSTSDHASVVALNLFVALLCACIVLGHLLEENRWMNESITALLIGLGTGVTILLISKGKSSHLLVFSEDLFFIYLLPPIIFNAGFQVKKKQFFRNFVTIMLFGAVGTIISCTIISLGVTQFFKKLDIGTFDLGDYLAIGAIFAATDSVCTLQVLNQDETPLLYSLVFGEGVVNDATSVVVFNAIQSFDLTHLNHEAAFHLLGNFLYLFLLSTLLGAATGLISAYVIKKLYFGRHSTDREVALMMLMAYLSYMLAELFDLSGILTVFFCGIVMSHYTWHNVTESSRITTKHTFATLSFLAETFIFLYVGMDALDIDKWRSVSDTPGTSIAVSSILMGLVMVGRAAFVFPLSFLSNLAKKNQSEKINFNMQVVIWWSGLMRGAVSMALAYNKFTRAGHTDVRGNAIMITSTITVCLFSTVVFGMLTKPLISYLLPHQNATTSMLSDDNTPKSIHIPLLDQDSFIEPSGNHNVPRPDSIRGFLTRPTRTVHYYWRQFNDSFMRPVFGGRGFVPFVPGSPTERNPPDLSKA"}, "B5": {"name": "pore domain (TM1 to TM9): pore domain of NHX1 (residues M1 to T292) fused to Cub-PLV (protein)", "chain": "MLDSLVSKLPSLSTSDHASVVALNLFVALLCACIVLGHLLEENRWMNESITALLIGLGTGVTILLISKGKSSHLLVFSEDLFFIYLLPPIIFNAGFQVKKKQFFRNFVTIMLFGAVGTIISCTIISLGVTQFFKKLDIGTFDLGDYLAIGAIFAATDSVCTLQVLNQDETPLLYSLVFGEGVVNDATSVVVFNAIQSFDLTHLNHEAAFHLLGNFLYLFLLSTLLGAATGLISAYVIKKLYFGRHSTDREVALMMLMAYLSYMLAELFDLSGILTVFFCGIVMSHYTWHNVT", "modifications": "left off: Cub-PLV, end not stated, kept"}}, "key": {"[1]": {"system": "NHX1", "assay": "Yeast two-hybrid assay, CMD1 with NHX1", "type": "cell-based, Arabidopsis", "conditions": "fig. S1A"}, "[2]": {"system": "NHX1 to NHX4", "assay": "Yeast two-hybrid assay, CML17 with vacuolar NHX1 to NHX4", "type": "cell-based, Arabidopsis", "conditions": "fig. S1B", "summary_of_the_method": "(§1)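 Strain AH109 was cotransformed with NHX C-terminal fragments in pGBKT7 (GAL4 BD) and CML17 or CML18 in pGADT7 (GAL4 AD), selected on YNB-Trp-Leu. Cultures were grown at 28°C to saturation (OD600 ~2), then 5-μl drops of 10-fold dilutions were spotted on YNB-Trp-Leu, -His-Trp-Leu and -Ade-Trp-Leu. Plates were incubated at 28°C for 3–4 days. p53/pSV40 served as positive control, empty vectors as negative.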"}, "[3]": {"system": "CML18", "assay": "Yeast two-hybrid assay, interaction with CML18", "type": "cell-based, Arabidopsis", "conditions": "C-terminal cytosolic fragments; selective YNB media", "summary_of_the_method": "as §1"}, "[4]": {"system": "NHX2", "assay": "Bimolecular fluorescence complementation, interaction with NHX2", "type": "cell-based, Arabidopsis", "conditions": "leaves of N. benthamiana", "summary_of_the_method": "(§2)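 Agrobacterium GV3101 carrying BiFC constructs was co-infiltrated with a p19-transformed strain into 5- to 6-week-old N. benthamiana leaves. Full-length NHX1 or NHX2 and CML18 were each fused to complementary halves of eYFP. Empty pSPYCE(M) served as negative control. The lower epidermis was imaged by confocal microscopy (515-nm laser, 60× objective) under constant imaging settings, using a YFP filter.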"}, "[5]": {"system": "CML18", "assay": "Bimolecular fluorescence complementation, interaction with CML18", "type": "cell-based, Arabidopsis", "conditions": "leaves of N. benthamiana", "summary_of_the_method": "as §2"}, "[6]": {"system": "AXT3K strain", "assay": "Complementation assay, hygromycin B resistance of yeast AXT3K", "type": "cell-based, Saccharomyces cerevisiae"}, "[7]": {"system": "C terminus of NHX1", "assay": "Yeast two-hybrid assay, dimerization with C terminus of NHX1", "type": "cell-based, Arabidopsis", "conditions": "fig. S2; cytosolic C-terminal domains"}, "[8]": {"target": "CML-BD peptide, synthetic peptide of the CML18-binding motif of NHX1 (residues D485 to R518) (Arabidopsis thaliana)", "assay": "ITC"}, "[9]": {"target": "CML-BD peptide, synthetic peptide of the CML18-binding motif of NHX1 (residues D485 to R518) (Arabidopsis thaliana)", "assay": "ITC", "remark": "listed apart in the source"}, "[10]": {"system": "AXT3K strain", "assay": "Growth of AXT3K in pH-buffered liquid media with hygromycin B", "type": "cell-based, Saccharomyces cerevisiae", "conditions": "buffered at acidic or neutral pH; OD600 after 24h", "summary_of_the_method": "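Strain AXT3K (ena1-4, nha1 and nhx1 deletions; HygB-sensitive) carried NHX1 alleles in pDR195, selected on YNB lacking His and Ura. Cultures were grown overnight at 30°C and adjusted to OD600 0.5. Then 20 μl was inoculated into 200 μl liquid medium per well and serially diluted 10-fold. Incubation was at 30°C, with OD600 read at 24 and 48 h. Three independent transformants were tested per construct.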"}, "[11]": {"system": "yeast vacuoles", "assay": "Vacuolar pH of yeast by BCECF-AM", "type": "cell-based, Saccharomyces cerevisiae", "conditions": "n = 8"}, "[12]": {"system": "CBD", "assay": "Split-ubiquitin assay, interaction of pore domain with CBD", "type": "cell-based, Arabidopsis", "conditions": "yeast; YNB without adenine and histidine, 3 days at 28°C", "summary_of_the_method": "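Split-ubiquitin assay in yeast: NHX1 pore domain (residues M1–T292) was fused to Cub-PLV (pMetYCgate). The CBD (S486–G516) or the intervening loop (L453–N480) was fused to NubG (pNXgate32). KAT1 served as dimerisation positive control and CBD negative control. Double transformants were spotted on YNB with and without adenine and histidine. Expression was checked by HA/c-Myc immunoblot.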"}}, "note": "Entries after “also recorded” stand apart in the source; their conditions may differ. Where two headings read alike, the source gives them in different places."}
{"molecule": "CMD1: the only calmodulin protein produced in S. cerevisiae", "values": [{"measurement": "interaction with NHX1 (Y2H)", "setting": "[1]", "value": "negative results"}]}
{"molecule": "B1", "values": [{"measurement": "interaction with vacuolar NHX1 to NHX4 (Y2H)", "setting": "[2]", "value": "failed to demonstrate interaction"}]}
{"molecule": "B2", "values": [{"measurement": "interaction with CML18 (Y2H)", "setting": "[3]", "value": "strongly; also recorded: CML18 binding was confirmed"}, {"measurement": "interaction with NHX2 (BiFC)", "setting": "[4]", "value": "interacted with NHX2-cYFP"}, {"measurement": "interaction with CML18 (BiFC)", "setting": "[5]", "value": "interacted with CML18"}, {"measurement": "HygB resistance / protein activity in AXT3K", "setting": "[6]; YPD + HygB (50 μg/ml), 30°C", "value": "suppressed the HygB sensitivity"}, {"measurement": "homodimerization / heterodimerization (Y2H)", "setting": "[7]", "value": "positive results"}]}
{"molecule": "B3", "values": [{"measurement": "Kd", "setting": "[8]", "value": 2210, "unit": "nM"}, {"measurement": "Kd", "setting": "[9]", "value": 3020, "unit": "nM"}, {"measurement": "stoichiometry N (CML-BD binding sites per CML18 monomer)", "setting": "[9]", "value": 2}]}
{"molecule": "B4", "values": [{"measurement": "interaction with CML18 (Y2H)", "setting": "[3]", "value": "lost the ability to bind CML18"}, {"measurement": "activity irrespective of pH of growth media", "setting": "[10]", "value": "inactive"}, {"measurement": "vacuolar pH (pHvac)", "setting": "[11]", "value": "overly acidic"}, {"measurement": "HygB resistance / protein activity in AXT3K", "setting": "[6]; YPD + HygB (50 μg/ml), 30°C", "value": "inactive; also recorded: unable to suppress the sensitivity of the nhx1 mutant to HygB"}, {"measurement": "HygB resistance / protein activity in AXT3K", "setting": "[6]; in combination with H499L", "value": "inactive"}]}
{"molecule": "B5", "values": [{"measurement": "interaction with CBD (split-ubiquitin)", "setting": "[12]", "value": "confirmed"}]}
